Arbovirus anti: antivirals against arbovirus infection; arbovirus infection cell-based antiviral screen; inhibition, % at 10 µM; 200,000 compounds, 0.37% hits; in the data active = inhibition above about 30%
PKD1 inh: PKD1 (human) kinase inhibition; inhibition, % (test concentration not listed); PKD1 kinase fluorescence polarization assay; 200,000 compounds, 0.056% hits; in the data active = inhibition above about 50%
Mdm2 ligase inh: Mdm2 E3 ligase (human) inhibition; Q00987; cell-based MDM2 ubiquitination luciferase reporter, 2 h; 0 = plate control, 100 = twice control, blank-subtracted; signal enhancement, % at 5 µM; 210,000 compounds, 0.11% hits;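 active = signal enhancement of 30% or more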;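 note: luminescence tracks abundance of the self-degrading MDM2-luciferase fusion protein; higher signal means inhibition of MDM2 E3 ligase activity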
Target sequence (Q00987 whole entry, looked up, the tested form may be a part): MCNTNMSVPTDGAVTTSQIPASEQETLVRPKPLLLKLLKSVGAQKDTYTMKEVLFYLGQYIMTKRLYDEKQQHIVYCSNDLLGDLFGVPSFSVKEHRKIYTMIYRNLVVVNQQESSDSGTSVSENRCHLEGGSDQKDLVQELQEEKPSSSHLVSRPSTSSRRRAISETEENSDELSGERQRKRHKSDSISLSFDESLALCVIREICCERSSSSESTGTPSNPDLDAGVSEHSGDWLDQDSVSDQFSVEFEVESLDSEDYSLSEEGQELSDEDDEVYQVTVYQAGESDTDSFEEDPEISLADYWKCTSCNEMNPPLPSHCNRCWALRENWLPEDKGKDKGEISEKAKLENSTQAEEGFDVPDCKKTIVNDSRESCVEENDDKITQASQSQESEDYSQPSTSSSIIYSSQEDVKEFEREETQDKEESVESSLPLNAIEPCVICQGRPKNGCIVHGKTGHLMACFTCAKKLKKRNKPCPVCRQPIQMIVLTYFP
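System: stable MDM2–luciferase fusion reporter cells / Input: 2000 cells seeded into each well / Schedule: 4 h settle plus 2 h compound, 37 °C / Compound: single-point 5 µM / Buffer or medium: cells held in DMEM / Benchmarks: control and blank well means / Evaluation: percent signal gain over controls, blank-subtracted / Measured by: luciferase luminescence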
Calpain2 inh: calpain II (pig) inhibition; purified calpain II, fluorogenic peptide substrate, 30 min; inhibition, % at 16 µM; 220,000 compounds, 0.37% hits;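 active = inhibition above about 50%, limit read from the data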
ROMK primary: modulators of human ROMK potassium channel; Tet-inducible ROMK, thallium flux fluorescence; actives lie on both sides; P48048; 130,000 compounds, 2% hits; AID 1918; B-score at 10 µM;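 active = signal ratio slope over the read window, or its plate-corrected B-score, at least 3 SD from the plate mean, either direction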;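 note: B-score of the F/F0 ratio slope over 7 to 12 s after thallium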
KCC2 mod: modulates chloride dependent transport by human KCC2; B-score of Tl+ flux slope (higher = more flux/activation; lower = inhibition) at 10 µM; Q9H2X9; 190,000 compounds, 2.2% hits; KCC2 cells, thallium flux FluoZin-2 fluorescence;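 active = thallium flux slope and its plate-corrected score both differing from the plate sample mean at a set confidence after two filtering rounds, in either direction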;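 note: slope of fluorescence scaled to starting intensity during 10 to 20 s after thallium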
ROMK hit retest: confirmation of human ROMK potassium channel modulators. shares compounds with ROMK primary. ROMK thallium flux, fluorescence ratio; stronger effect = lower value. normalized thallium flux (F/F0 slope) at 10 µM. 3,000 compounds, 54% hits. AID 1917;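 active = Flux at 10 µM at least 3 SD below or above vehicle control mean in one or both replicates; inconclusive = no clear call, values can overlap the other calls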
Large screens that a line does not name were inactive (follow-up assays come after a bar, where shown). Sampled rows, rich in hits. Any-hit rate of the full collection: about 3.7%.

COC(=O)N/N=C/c1ccc(-c2cc(Cl)ccc2Cl)o1	none (no result: ROMK primary) | ROMK hit retest 0.066
CC(C)c1csc(CN2CCC(N3CCC(C(=O)NCC4CCCO4)CC3)CC2)n1 (stereo unspecified)	none
O=C(CNC(=O)c1cccs1)N/N=C/c1ccco1	ROMK primary 3.4 | ROMK hit retest 0.067
CCOC(=O)N/N=C/c1cc(C)n(-c2ccccc2)c1C	ROMK primary 2.4 | ROMK hit retest inactive
CCCOCCc1nnc(N)s1	none (no result: Arbovirus anti, PKD1 inh, Mdm2 ligase inh, ROMK primary)
CCN(CC)c1ccc(NC(=O)C(C)C)cc1	none (no result: ROMK primary)
CC1=C(C(=O)Nc2ccccc2)C(c2ccco2)C(C#N)=C(SCC(=O)OC(C)C)N1 (stereo unspecified)	none (no result: ROMK primary)
N#Cc1nc(-c2ccccc2Cl)oc1NCC1CCCO1 (stereo unspecified)	none (no result: ROMK primary)
CC(=O)c1ccc(N(C(=O)CS(=O)CC(=O)Nc2ccc(F)cc2)C(C(=O)NC2CCCCC2)c2cccs2)cc1 (stereo unspecified)	ROMK primary -3.3 | ROMK hit retest inactive
CCOc1ccc(N2C(=O)C3ON(C)C(c4ccc([N+](=O)[O-])cc4)C3C2=O)cc1 (stereo unspecified)	none (no result: Arbovirus anti, PKD1 inh, Mdm2 ligase inh, ROMK primary)
C=CCNC(=O)c1onc(CSc2cccc(OC)c2)c1C(=O)O	none (no result: ROMK primary)
CCCCN1C(=O)/C(=C/C=C2\N(C)c3ccccc3C2(C)C)SC1=S	ROMK primary -4.4 | ROMK hit retest 0.039
COc1cccc(OCCn2cccc2/C=C2/C(=N)N3OC(C)=CC3=NC2=O)c1	ROMK primary -3.3 | ROMK hit retest inactive
CCC(=O)Oc1ccc2c(c1)O/C(=C\c1ccco1)C2=O	ROMK primary -7.4 (no result: Arbovirus anti, PKD1 inh) | ROMK hit retest 0.051
N#C/C(=N\Nc1cccc2ccccc12)c1nnc2n1CCCCC2	none (no result: ROMK primary) | ROMK hit retest 0.059
CCN=C1SC(CC(=O)NCC)C(=O)N1CC (stereo unspecified)	ROMK primary 3 | ROMK hit retest inactive
CCn1c(COc2c(C)cccc2C)nnc1SCC(=O)N1CCN(c2ccccc2)CC1	none (no result: ROMK primary)
Cc1ccc(N2C(=O)[C@@H]3[C@H](C2=O)[C@H]2C=C(C(=O)c4ccccc4)C=CN2[C@@H]3C(=O)c2ccc(Cl)cc2)cc1	none (no result: ROMK primary) | ROMK hit retest inactive
Cc1cc(C)nc(N/N=C/c2ccccc2)n1	none
Cc1cc(C(=O)OCC(=O)NCc2ccco2)c(C)n1-c1ccc(F)cc1	ROMK primary 5.1 | ROMK hit retest inactive
CC(=Nc1cccc(O)c1)c1sc2ccccc2c1O	ROMK primary -2.4 (no result: KCC2 mod) | ROMK hit retest 0.058
CCN(CC)c1ccc(/C=C/C(=O)C2C(=O)C=C(C)OC2=O)cc1 (stereo unspecified)	none (no result: ROMK primary)
C=CCn1c(SCC(=O)Nc2ncc(Cc3ccc(Br)cc3)s2)nnc1-c1ccncc1	none (no result: KCC2 mod)
O=C1N=C(N2CCOCC2)S/C1=C\c1ccc(-c2ccccc2Cl)o1	none (no result: ROMK primary) | ROMK hit retest 0.052
C/C(=N\Nc1ccc(Cl)c(C(=O)O)c1)c1ccc[nH]1	none (no result: Arbovirus anti, PKD1 inh, ROMK primary)
Cc1oc(-c2ccccc2Cl)nc1CS(=O)CC(=O)NCc1cccs1 (stereo unspecified)	none (no result: ROMK primary, KCC2 mod)
Cc1ccc(NC(=O)CCn2cc(C(F)(F)F)ccc2=O)cc1	none (no result: Arbovirus anti, PKD1 inh, ROMK primary)
O=C(NC(Nc1ncc(S(=O)(=O)c2ccc([N+](=O)[O-])cc2)s1)(C(F)(F)F)C(F)(F)F)c1ccc(Cl)cc1	ROMK primary -3 | ROMK hit retest inactive
CSCCC(NS(=O)(=O)c1ccc(Cl)cc1)C(=O)OCC(=O)N1CCOCC1 (stereo unspecified)	ROMK primary 6.3 | ROMK hit retest inactive
Cc1ccc2c(n1)sc1c(N)ncnc12	ROMK primary 4.6 (no result: KCC2 mod) | ROMK hit retest inactive
O=C(/C=C/c1ccccc1)N1CCN(S(=O)(=O)c2ccc(F)cc2)CC1	none
CCC(C)[C@H](NC(=O)NCC1CCCO1)C(=O)OC (stereo partly specified)	none
COc1ccc(C(=S)N2CCCC2)cc1C	none (no result: ROMK primary)
CSC1=C(C#N)C(=O)NC(c2ccccc2O)S1 (stereo unspecified)	ROMK primary -4.2 (no result: Arbovirus anti, PKD1 inh) | ROMK hit retest 0.059
N#C/C(=C\c1ccccc1[N+](=O)[O-])C(=O)NCc1ccccc1	none (no result: Arbovirus anti, PKD1 inh, ROMK primary)
CC(C)OC(=O)n1c(=S)oc2ccccc21	none
CC1(C)C2CCC1(CS(=O)(=O)N1CCCc3ccccc31)C(=O)C2 (stereo unspecified)	ROMK primary -3.4 | ROMK hit retest inactive
CN(Cc1ccccc1)C(=O)COC(=O)c1ccc(S(=O)(=O)N(C)C)cc1	none
COc1ccc(C2=CC(c3ccc(C)cc3)n3nnnc3N2)cc1 (stereo unspecified)	Arbovirus anti 38, ROMK primary -4.4 (no result: KCC2 mod) | ROMK hit retest inconclusive
COc1cc(Br)cc2cc(C(=O)N3CCCCC3C)c(=O)oc12 (stereo unspecified)	none (no result: ROMK primary)
Cc1ccc(NC(=O)Cn2c(O)c(N=NC(N)=O)c3ccccc32)cc1	none (no result: Arbovirus anti, PKD1 inh, Mdm2 ligase inh, ROMK primary)
C=CCOC(=O)C1=C(C)OC(N)=C(C#N)C1c1ccc2c(c1)OCO2 (stereo unspecified)	ROMK primary -3.22 | ROMK hit retest 0.0849
O=C(Nc1cccc2ccccc12)N1CCN(c2ccc(F)cc2)CC1	none
O=C(O)COc1ccccc1/C=N/NC(=O)c1cc(-c2ccc(F)cc2)nc2ccccc12	none
CC1Cc2ccccc2N1C(=O)CSc1nnc(Cc2ccccc2)n1CCc1ccccc1 (stereo unspecified)	ROMK primary -3.9 | ROMK hit retest 0.062
COc1ccccc1/C=N/N1C(=O)C(CC(=O)Nc2ccc([N+](=O)[O-])cc2OC)SC1=Nc1cccc(C)c1C (stereo unspecified)	ROMK primary 2.7 | ROMK hit retest inactive
CC12CCC(C/C1=N\N=C1\NC(=O)/C(=C\c3ccc(Cl)cc3)S1)C2(C)C (stereo unspecified)	none
O=Cc1ccc(-c2cccc([N+](=O)[O-])c2)o1	none (no result: Arbovirus anti, PKD1 inh, ROMK primary) | ROMK hit retest 0.1
COc1ccc(-c2ccc(SCC(=O)c3ccccc3)nn2)cc1OC	none
Cc1ccc(S(=O)(=O)Nc2nc3ccccc3s2)cc1	none
O=C(CSc1n[nH]c(-c2ccccc2Cl)n1)NCc1cccc(C(=O)O)c1	none
O=C(CCCCC(=O)N1CCOCCOCCOCC1)OCc1ccccc1	none (no result: Arbovirus anti, PKD1 inh)
O=C(O)C1CCCCC1C(=O)NCCc1ccncc1 (stereo unspecified)	ROMK primary 2.4 | ROMK hit retest inactive
COc1cc([C@@H]2c3cc4c(cc3[C@@H](O)[C@@H](CO)[C@@H]2CO)OCO4)cc(OC)c1O[Si](C)(C)C(C)(C)C	none (no result: Arbovirus anti, PKD1 inh, ROMK primary)
O=C(Nc1cnc2ccccc2c1)c1cccc(-n2cnnn2)c1	none (no result: ROMK primary) | ROMK hit retest 0.06
CCOC(=O)/C(=C\c1cccc(O)c1)c1nc2sc(C)c(C)c2c(=O)[nH]1	ROMK primary -4.1 | ROMK hit retest 0.058
CC(c1ccccc1)N1C(=O)/C(=C/c2ccncc2)SC1=S (stereo unspecified)	none (no result: Arbovirus anti, PKD1 inh, ROMK primary)
COc1ccc(CS(=O)(=O)/C(Cl)=C(/Cl)C(=O)Nc2ccc(OC)nc2)cc1	ROMK primary -2.8 | ROMK hit retest inconclusive
O=C(CNC(=S)N(Cc1ccccc1Cl)C1CCCC1)NCCN1CCOCC1	none
